bCat nuc transl = modulators of beta-catenin nuclear translocation, primary screen, imaging, HeLa cells, immunofluorescence, high-content | 0.3% of 190,000 active | nuclear translocation activity, % at 5 µM;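 active means nuclear translocation activity above 50% at 5 µM, with a well cell count of 50 or more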;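 further: per-cell ratio of nuclear to cytoplasmic median beta-catenin stain intensity; plate controls were DMSO negative control for no effect and GSK-3 inhibitor IX positive control for full effect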
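System: Human HeLa cells, endogenous beta-catenin | Compound dosing: 5 µM primary, 0.02–20 µM confirmation | Timing: 24 h compound exposure at 37°C, 5% CO2 | Measured by: Fluorescence imaging of beta-catenin antibody stain plus DAPI | Read-out basis: % activation of per-cell nuclear versus cytoplasmic median beta-catenin signal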
Pf gamet viab = late stage P. falciparum gametocyte viability inhibitors, primary screen, ATP luminescence, HTS; inhibition, % at 10.9 µM; P. falciparum stage V gametocytes, 24 h; 0.065% of 150,000 active;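 active means inhibition above the mean plus 3 SD of compounds within the control limits, set per campaign, cut at about 38% in these data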;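 further: 0% = DMSO wells and 100% = medium only without gametocytes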
MT stabilizer = microtubule stabilizers in HeLa cells, primary screen, imaging, high-content imaging. HeLa tubulin immunostaining HCS, 24 h; share of cells brighter than vehicle mean+2SD. % tubulin-high responders, % at 10 µM. 0.83% of 200,000 active;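 active means plate Z-score above 3 for both tubulin-high and condensed-nucleus cell shares, with cell loss under 80%, at 10 µM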;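 further: anti alpha tubulin signal scored within the nucleus-defined area of each cell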
KCC2 mod = KCC2 cotransporter modulators, thallium flux, primary screen, cell-based, HEK293 KCC2, FluoZin-2 fluorescence, MLSMR. Solute carrier family 12 member 5 (Homo sapiens), Q9H2X9. KCC2 cells, thallium flux FluoZin-2 fluorescence. B-score of Tl+ flux slope (higher = more flux/activation; lower = inhibition) at 10 µM. 2.2% of 190,000 active. AID 1456, 2008;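 active means thallium flux slope and its plate-corrected score both differing from the plate sample mean at a set confidence after two filtering rounds, in either direction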;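 further: slope of fluorescence scaled to starting intensity during 10 to 20 s after thallium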
Target sequence (Q9H2X9 whole entry, looked up): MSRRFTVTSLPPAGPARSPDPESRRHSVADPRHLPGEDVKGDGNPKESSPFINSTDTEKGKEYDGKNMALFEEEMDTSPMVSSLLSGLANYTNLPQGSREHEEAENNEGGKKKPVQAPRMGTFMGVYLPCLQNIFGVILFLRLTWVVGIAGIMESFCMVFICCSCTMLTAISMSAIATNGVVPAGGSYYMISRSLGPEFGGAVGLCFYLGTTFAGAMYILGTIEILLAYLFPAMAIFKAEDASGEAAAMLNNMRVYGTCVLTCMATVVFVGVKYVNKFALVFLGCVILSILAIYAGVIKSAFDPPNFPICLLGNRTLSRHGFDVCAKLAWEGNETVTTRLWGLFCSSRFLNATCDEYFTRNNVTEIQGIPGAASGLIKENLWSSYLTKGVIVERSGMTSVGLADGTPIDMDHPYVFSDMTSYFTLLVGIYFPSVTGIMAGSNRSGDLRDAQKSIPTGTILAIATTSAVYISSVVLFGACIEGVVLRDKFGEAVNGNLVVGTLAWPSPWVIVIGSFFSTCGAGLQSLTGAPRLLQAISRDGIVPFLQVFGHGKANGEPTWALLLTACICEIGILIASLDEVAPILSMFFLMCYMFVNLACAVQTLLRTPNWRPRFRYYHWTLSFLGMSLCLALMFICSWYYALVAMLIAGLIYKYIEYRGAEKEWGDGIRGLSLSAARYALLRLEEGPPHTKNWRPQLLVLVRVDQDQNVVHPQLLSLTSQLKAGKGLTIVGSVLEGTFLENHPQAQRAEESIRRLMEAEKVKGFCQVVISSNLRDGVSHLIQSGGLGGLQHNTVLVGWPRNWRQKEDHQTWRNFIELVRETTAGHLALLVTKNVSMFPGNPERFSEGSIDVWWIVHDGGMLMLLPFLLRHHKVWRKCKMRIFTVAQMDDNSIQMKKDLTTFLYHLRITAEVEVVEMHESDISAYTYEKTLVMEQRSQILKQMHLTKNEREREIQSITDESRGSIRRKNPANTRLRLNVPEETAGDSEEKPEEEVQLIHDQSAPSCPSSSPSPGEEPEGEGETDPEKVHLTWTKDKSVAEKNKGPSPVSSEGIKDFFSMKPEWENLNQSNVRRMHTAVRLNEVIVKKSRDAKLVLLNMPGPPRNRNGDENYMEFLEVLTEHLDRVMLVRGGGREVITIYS
WT yeast gro inh = growth inhibition of WT strain, primary screen, mitochondrial fusion inhibitor project, WT and mutant strains, chemical genetic. mitochondrial fusion phenotypic screen. inhibition, % at 10 µM. 2.1% of 190,000 active. AID 1362, 2008; in the data active means inhibition above about 58%; tested in S. cerevisiae
Active calls of the source: *; ? = inconclusive; nt = no result given. In the library only some 4% were active in any assay of this set; here they are far more common.

SMILES	bCat nuc transl	Pf gamet viab	MT stabilizer	KCC2 mod	WT yeast gro inh
CN(C(=O)c1cc([N+](=O)[O-])ccc1NCc1cccnc1)c1ccccc1	nt	-5.0	nt	nt	nt
O=C(Nc1nnc(-c2ccncc2)o1)c1ccccc1F	-1.4	13.3	5.6	0.796	-12.4
COc1ccc(NC(=S)Nc2cc(-c3ccccc3)[nH]n2)cc1Cl	-1.7	-2.6	3.2	nt	65.7*
CCC(C)c1ccc(OCCn2ccnc2)cc1 (stereo unspecified)	-1.4	-4.1	1.8	-0.0332	70.8*
NNC(=O)c1nc[nH]c1C(=O)Nc1ccccc1	nt	-3.6	nt	nt	nt
COc1ccc(Br)cc1CN(C)CC(=O)Nc1c(Cl)cccc1Cl	-0.5	-13.1	2.9	-1.01	28.9
CCCCN(C)C(=O)c1nc2ccccn2c1CN1CCSCC1	0.0	-17.0	1.8	0.533	-7.5
O=C(CCc1ccccc1)NC(c1cccs1)c1cc(Cl)c2cccnc2c1O (stereo unspecified)	-0.5	-9.1	10.3*	nt	35.2
Cc1ccc2nc(SCC(=O)Nc3cc(C(F)(F)F)ccc3N3CCOCC3)[nH]c2c1	nt	nt	21.9*	-0.814	-2.5
CCOc1ccccc1N1CC(O)=C(c2nc3ccccc3s2)C1=N	10.4	18.3	28.3*	-0.595	8.4
CCOP(=O)(c1ccccc1)c1nc(-c2ccccc2Cl)oc1N1CCCCC1 (stereo unspecified)	?	-6.0	2.3	-0.807	66.4*
CCOc1cccc(-c2nnc3sc(C4CCCCC4)nn23)c1	1.3	nt	4.4	nt	71.2*
COc1ccc(C2CC(c3ccccc3)=NN2c2ccc(S(N)(=O)=O)cc2)cc1 (stereo unspecified)	0.6	-22.2	4.9	nt	65.8*
Cc1ccnn1CCC(=O)O	-0.4	5.2	nt	-0.0823	nt
Cc1ccc(NC(=O)c2ccc(Cl)cc2[N+](=O)[O-])nc1	0.7	nt	36.4*	0.139	-2.0
Oc1ccc(-c2csc(-c3c[nH]c4ccccc34)n2)c(O)c1	nt	-15.2	7.7	0.394	15.4
COc1ccc(S(=O)(=O)Cc2ccc(C(=O)N3CCN(c4cccc(C)c4C)CC3)o2)cc1	0.9	nt	22.3*	0.836	44.4
Cn1c(=O)cc(OCC(=O)NCc2cccs2)c2ccccc21	0.6	-5.9	1.1	0.214	1.0
CN1CCN(c2cc(N3CCc4ccccc4C3)c(F)cc2[N+](=O)[O-])CC1	0.4	nt	4.6	0.305	87.3*
Cc1ccccc1C(=O)NNC(=O)CSc1nnc(C)n1-c1ccccc1	-0.5	nt	3.6	0.777	0.8
Cc1ccccc1-c1noc(C23CC4CC(CC(C4)C2)C3)n1	nt	26.0	3.4	nt	80.5*
Cc1cc(C)c2nc(C(F)(F)F)nc(N3CC(C)OC(C)C3)c2c1 (stereo unspecified)	2.5	nt	3.3	0.0145	77.0*
COc1ccccc1N1CCN(C(=O)c2oc3ccc(Br)cc3c2C)CC1	22.6	-3.5	14.7*	0.448	78.9*
O=[N+]([O-])c1ccc(N/N=C/c2ccc[nH]2)cc1	0.9	-7.5	2.3	-1.74	43.8
C/C(=N\NC(N)=S)c1ccc(Cl)s1	-0.2	nt	4.7	3.01	-8.1
SMILES	bCat nuc transl	Pf gamet viab	MT stabilizer	KCC2 mod	WT yeast gro inh
O=C(NC(=S)N1CCN(c2ccc(Cl)cc2[N+](=O)[O-])CC1)c1ccco1	-0.2	-14.6	1.7	16.8*	-5.5
Cc1ccc(-n2cc(C(=O)c3ccc(F)cc3)nn2)cc1Cl	-1.6	1.7	2.3	nt	68.4*
COc1ccc(CNc2oc(COc3ccc(Cl)cc3)nc2C#N)cc1	2.6	8.4	10.6	-1.87	70.8*
COc1ccccc1NC(=S)N(Cc1ccccc1)Cc1ccccn1	0.4	nt	4.2	-1.65	57.4
CC(C)CNC(=S)N(CCCO)Cc1cc2cc3c(cc2[nH]c1=O)OCO3	nt	5.2	nt	nt	nt
CC(=O)Oc1ccc(OC(C)=O)c2c1CC(C)=C(C)C2	0.2	nt	nt	0.251	nt
Cc1ccc(-c2cc(-c3ccccc3Cl)[nH]n2)c(O)c1	-1.8	nt	7.3	nt	69.3*
Cc1ccccc1OCC(=O)NCc1ccccc1	1.9	10.6	1.9	-0.0732	8.0
Cc1ccc(Cl)cc1N1CCN(CC(=O)NC2CCCc3ccccc32)CC1 (stereo unspecified)	5.4	-16.9	4.1	-0.0646	74.1*
Cc1ccc(S(=O)(=O)N2c3ccc(S(N)(=O)=O)cc3CC2C)cc1 (stereo unspecified)	-5.0	nt	2.4	0.644	0.0
